The results in this text go back to ChEMBL document CHEMBL4049418, “6-OH-Phenanthroquinolizidine Alkaloid and Its Derivatives Exert Potent Anticancer Activity by Delaying S Phase Progression” (J Med Chem, 2017).

Active and inactive are the calls of the source. No cut-off for these calls is given here.

The test system of one experiment is MRC5. The experiment in a line: Antiproliferative activity against human MRC5 cells assessed as reduction in viability after 72 hrs by SRB assay. The settings on record: MRC5, 72 h. The class given is cell-based. In outline:
(§1)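 Cells seeded and dosed in triplicate for 72 h. Suspension lines (HL-60, K-562, K562/ADR, HL-60/MX2) were read by MTT: 5 mg/mL MTT stock added, 4 h at 37 °C, formazan dissolved in 10% SDS/5% isobutanol/10 mM HCl, A570. Adherent lines were read by SRB: fixed with cold 10% TCA, stained with 0.4% SRB in 1% acetic acid, A540. IC50 from four-parameter logistic fit; mean of ≥3 independent experiments.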

The test system of a further experiment is L02. The experiment in a line: Antiproliferative activity against human LO2 cells assessed as reduction in viability after 72 hrs by SRB assay. The class given is cell-based. The settings on record: L02, 72 h. Summed up: as §1
Experiment [1] in a line: Selectivity ratio of IC50 for human MRC5 cells to IC50 for human A549 cells. In outline: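 SRB assay: A549 (F-12, 10% FBS) and MRC-5/MRC-9 (EMEM, 10% FBS) treated in triplicate 72 h, fixed with ice-cold 10% TCA, stained with 0.4% SRB in 1% acetic acid, absorbance 540 nm; IC₅₀ by four-parameter logistic fit, mean of ≥3 independent experiments.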
In experiment [2] the test system is Bel-7402. Put plainly: Antiproliferative activity against human Bel7402 cells assessed as reduction in cell viability at 0.12 to 10 nM up to 10 days by fluorescence-based cell imaging method. The class given is functional. Summed up:
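Live-cell imaging (IncuCyte ZOOM) of BEL-7402 cells seeded at 1.5 × 10⁴ per well in 12-well plates. Cells treated in triplicate with a concentration gradient and imaged continuously for 10 days to build growth curves.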

Experiment [3] concerns Bel-7402. Put plainly: Inhibition of colony formation in human Bel7402 cells after 24 hrs by SRB staining-based plate colony formation assay. The class given is functional, cell-based. Summed up: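 BEL-7402 cells seeded at 200 per well, treated in triplicate 24 h, washed twice with PBS, then grown 12 days in fresh medium; colonies stained with SRB and those ≥1 mm diameter counted; three independent experiments, mean ± SD.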

In experiment [4] the test system is Bel-7402. The experiment in a line: Cell cycle arrest in human Bel7402 cells assessed as accumulation in S-phase after 24 hrs by propidium iodide staining-based flow cytometry. The class given is functional. In outline:
(§2)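 BEL-7402 cells exposed for 24 h, then fixed in 70% ethanol at −20 °C for ≥1 h. Stained with 50 μg/mL propidium iodide plus 10 μg/mL RNase A for 30 min in the dark at room temperature. DNA content read by flow cytometry on ≥1.0 × 10⁴ cells per sample.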

The test system of experiment [5] is Bel-7402. The experiment in a line: Cell cycle arrest in human Bel7402 cells assessed as accumulation in S-phase at 10 nM after 24 hrs by propidium iodide staining-based flow cytometry (reference value: 27.5 +/- 1%). The class given is functional. In outline: as §2
The next experiment has as its system Zip-177. Put plainly: Cell cycle arrest in human Zip-177 cells assessed as delay in progression of S-phase to G2-phase at 1 to 10 nM pre-treated with aphidicolin for 16 hrs followed by compound addition measured after 24 hrs by propidium iodide staining-based flow cytometric method. The class given is functional. Summed up:
(§3)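 Exponentially growing cells synchronized in early S phase with 0.2 μg/mL aphidicolin for 16 h. Cells released into fresh medium with or without compound for set times. Ethanol-fixed, stained with PI/RNase, and cell cycle distribution read by flow cytometry. Representative of three independent experiments.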

Experiment [6] relates to Bel-7402. Put plainly: Inhibition of DNA synthesis in human Bel7402 cells assessed as BrdU incorporation at 1 nM preincubated for 1 hr followed by BrdU addition for 30 mins by FITC/propidium iodide staining based flow cytometry (reference value: 35.5%). The class given is functional. The arrangement: scale not given: the % may be the effect or the level left. In outline:
(§4)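 BEL-7402 cells (3 × 10⁵ per well) exposed to compounds 1 h, then labeled with 10 μM BrdU for 30 min; trypsinized, fixed in 70% ethanol at −20 °C ≥1 h, 2 N HCl 20 min, neutralized with 0.1 M borate, stained with anti-BrdU-FITC plus PI 30 min; BrdU-positive cells quantified by flow cytometry; three independent experiments, mean + SD.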

Experiment [7] has as its system Bel-7402. The experiment in a line: Induction of DNA damage in human Bel7402 cells assessed as increase in CHK1 phosphorylation at Ser345 residue at 1 to 100 nM after 1 hr by Western blot analysis. The class given is functional, cell-based. Summed up:
(§5)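 BEL-7402 cells (1.5 × 10⁵ per well, 12-well plates) exposed to compounds for 1 h. Phospho-Chk1 Ser345, phospho-Chk2 Thr68 and γH2AX detected by Western blot. Camptothecin at 1 μM served as the DNA-damage reference.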

Experiment [8] relates to Bel-7402. Put plainly: Induction of DNA damage in human Bel7402 cells assessed as increase in CHK2 phosphorylation at Thr68 residue at 1 to 100 nM after 1 hr by Western blot analysis. The class given is functional, cell-based. In outline: as §5
Experiment [9] has as its system Bel-7402. The experiment in a line: Induction of apoptosis in human Bel7402 cells assessed as viable cells at 1 nM after 72 hrs by Annexin V/propidium iodide staining based flow cytometric analysis (reference value: 92.4%). The class given is functional. The settings on record: Bel-7402, 72 h, read-out: Activity.
The test system of experiment [10] is Bel-7402. Put plainly: Induction of apoptosis in human Bel7402 cells assessed as necrotic cells at 10 nM after 72 hrs by Annexin V/propidium iodide staining based flow cytometric analysis (reference value: 0.38%). The class given is functional.
In experiment [11] the test system is Bel-7402. Put plainly: Cell cycle arrest in human Bel7402 cells assessed as delay in progression of S-phase to G2-phase at 0.1 to 1 uM pre-treated with aphidicolin for 16 hrs followed by compound addition measured up to 24 hrs by propidium iodide staining-based flow cytometric method. The class given is functional. In outline: as §3
Experiment [12] concerns Bel-7402. The experiment in a line: Inhibition of DNA synthesis in human Bel7402 cells assessed as BrdU incorporation at 10 uM preincubated for 1 hr followed by BrdU addition for 30 mins by FITC/propidium iodide staining based flow cytometry (reference value: 35.5%). The class given is functional. The arrangement: scale not given: the % may be the effect or the level left. In outline: as §4

In experiment [13] the test system is Bel-7402. Put plainly: Induction of DNA damage in human Bel7402 cells assessed as increase in gamma-H2AX levels at 0.1 to 10 uM after 1 hr by Western blot analysis. The class given is functional, cell-based. In outline:
as §5

The test system of experiment [14] is Bel-7402. Put plainly: Induction of apoptosis in human Bel7402 cells assessed as late apoptotic cells at 1 uM after 72 hrs by Annexin V/propidium iodide staining based flow cytometric analysis (reference value: 3.6%). The class given is functional. Summed up: (§6)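 BEL-7402 cells (3 × 10⁵ per well, 6-well plates) exposed for 72 h. Harvested, PBS-washed, resuspended in cold binding buffer with annexin V–FITC and PI, and stained 15 min in the dark at room temperature. Early apoptotic, late apoptotic and necrotic fractions quantified by flow cytometry.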

Experiment [15] has as its system Bel-7402. Put plainly: Induction of apoptosis in human Bel7402 cells assessed as viable cells at 10 uM after 72 hrs by Annexin V/propidium iodide staining based flow cytometric analysis (reference value: 92.4%). The following applies: Bel-7402, 72 h, read-out: Activity. The class given is functional.
Experiment [16] concerns Bel-7402. The experiment in a line: Induction of apoptosis in human Bel7402 cells assessed as early apoptotic cells at 10 uM after 72 hrs by Annexin V/propidium iodide staining based flow cytometric analysis (reference value: 3.66%). The class given is functional. In outline:
as §6

In experiment [17] the test system is Bel-7402. Put plainly: Induction of apoptosis in human Bel7402 cells assessed as necrotic cells at 10 uM after 72 hrs by Annexin V/propidium iodide staining based flow cytometric analysis (reference value: 0.38%). The class given is functional.
For another experiment, the system named is K562/Adr. Put plainly: Effect on P-gp expression in human K562/ADR cells up to 10 uM after 24 hrs by Western blot analysis. The class given is functional, cell-based.
Another experiment concerns KB-V1. Put plainly: Growth inhibition of human KBV1 cells after 8 days by methylene blue-staining based spectrophotometry. The class given is functional. The settings on record: KB-V1, 192 h.

As to `COc1cc2c3c(c4ccc(O)cc4c2cc1OC)CN1CCCC[C@@H]1C3`, the IC50 in the experiment on MRC5 was determined as 2.6 nM; with L02, 2.7 nM. Further, the “Ratio IC50” value in [1] is listed as 3 - 4. In the experiment with Bel-7402 [2], the inhibition entry was “Active”. Besides, in the experiment on Bel-7402 [3], the inhibition result is “Dose-dependent effect”. Also, the Activity result in the experiment on Bel-7402 [4] was “Dose-dependent effect”; in the experiment with Bel-7402 [5], 50.3%; in the experiment on Bel-7402 [6], 28.6%; with Bel-7402 [10], 0.94%. Also, the outcome in the experiment with Zip-177 was Active. For the same compound, the result in the experiment with Bel-7402 [7] and with Bel-7402 [8] was inactive. Also, in the experiment with Bel-7402 [9], the viability at 0.001 µM came out at 94.4%.

Turning to `COc1cc2c3c(c4cc(OC)c(OC)cc4c2cc1OC)[C@H](O)[C@@H]1CCCN1C3`, the outcome in the experiment on Bel-7402 [11] was Active. The Activity turned out to be 1.9% in the experiment with Bel-7402 [12], 1.92% with Bel-7402 [14], 2.06% in the experiment with Bel-7402 [16] and 1.39% with Bel-7402 [17]. Moreover, the result in the experiment with Bel-7402 [13] and with K562/Adr was inactive. Also, the viability at 10 µM with Bel-7402 [15] was 85.1%. Further, halving of growth in the experiment on KB-V1 (GI50) required 30 nM.
